≈ marks a conversion by molar mass, not a printed value. Calls of active or inactive are those of the source. The rule behind the calls is not given here.
Experiments:
Staphylococcus aureus [1] = test: Antibacterial activity against Staphylococcus aureus ATCC 6538 up to 60 uM after 16 to 48 hrs; assay type: functional
In short: (§1)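 MIC determined after 16−48 h incubation, in triplicate, following earlier published protocols; kanamycin and ampicillin as positive controls for bacteria, amphotericin B for S. cerevisiae. S. aureus, S. enterica and S. cerevisiae strains from ATCC.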

Micrococcus luteus [2] = test: Antibacterial activity against Micrococcus luteus NRRL B-287 up to 60 uM after 16 to 48 hrs; assay type: functional; in short: as §1
Escherichia coli = test: Antibacterial activity against Escherichia coli NRRL B-3708 up to 60 uM after 16 to 48 hrs; assay type: functional; in short: as §1
Salmonella enterica [3] = test: Antibacterial activity against Salmonella enterica ATCC 10708 up to 60 uM after 16 to 48 hrs; assay type: functional; in short: as §1
Saccharomyces cerevisiae [4] = test: Antifungal activity against Saccharomyces cerevisiae ATCC 204508 up to 60 uM after 16 to 48 hrs; assay type: functional; in short: as §1
A549 [5] = test: Cytotoxicity against human A549 cells assessed as decrease in cell viability up to 20 uM after 48 hrs by resazurin assay; assay type: functional, cell-based
In short: (§2)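 A549 non-small-cell lung cells from ATCC, run in triplicate following earlier published protocols; actinomycin D as positive control.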

Hippocampal neurone [6] = test: Neuroprotective activity against EtOH-induced damage in Sprague-Dawley rat hippocampal neuron at 0.01 uM after 48 hrs by propidium iodide uptake assay; assay type: functional, cell-based
In short: (§3)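 Organotypic hippocampal slices from 8-day-old Sprague−Dawley rats in medium with 3.74 μM propidium iodide, with or without 100 mM EtOH plus test agent at varied concentrations, 48 h. Slices then imaged for propidium iodide uptake intensity as a marker of cell damage; post hoc statistical comparison vs control and vs EtOH.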

Hippocampal neurone [7] = test: Neuroprotective activity against EtOH-induced damage in Sprague-Dawley rat hippocampal neuron at 0.01 to 0.10 uM after 48 hrs by propidium iodide uptake assay; assay type: functional, cell-based; in short: as §3
A549 [8] = test: Cytotoxicity against human A549 cells assessed as decrease in cell viability after 48 hrs by resazurin assay; assay type: functional, cell-based; in short: as §2
Staphylococcus aureus [9] = test: Antibacterial activity against Staphylococcus aureus ATCC 6538 after 16 to 48 hrs; assay type: functional; in short: as §1
Micrococcus luteus [10] = test: Antibacterial activity against Micrococcus luteus NRRL B-287 after 16 to 48 hrs; assay type: functional; in short: as §1
Salmonella enterica [11] = test: Antibacterial activity against Salmonella enterica ATCC 10708 after 16 to 48 hrs; assay type: functional; in short: as §1
Saccharomyces cerevisiae [12] = test: Antifungal activity against Saccharomyces cerevisiae ATCC 204508 after 16 to 48 hrs; assay type: functional; in short: as §1
HEK293 = test: Modulation of unfolded protein response in HEK293 cells after 48 hrs by ASGR-Cluc secretion assay; conditions: Homo sapiens
Hippocampal neurone [13] = test: Neuroprotective activity against EtOH-induced damage in Sprague-Dawley rat hippocampal neuron after 48 hrs by propidium iodide uptake assay; assay type: functional, cell-based; in short: as §3

| Structure (SMILES) | Activity (Staphylococcus aureus [1]) | Activity (Micrococcus luteus [2]) | Activity (Escherichia coli) | Activity (Salmonella enterica [3]) | Activity (Saccharomyces cerevisiae [4]) | Activity (A549 [5]) | other results |
| --- | --- | --- | --- | --- | --- | --- | --- |
| COC(=O)C1COC(c2ccccc2O)=N1 (configuration not stated) | inactive | inactive | inactive | inactive | inactive | inactive |  |
| NC(=O)[C@@H]1COC(c2ccccc2O)=N1 | inactive | inactive | inactive | inactive | inactive | inactive | Activity (Hippocampal neurone [6]): Active |
| CC(=O)NCCc1ccc(O)cc1 | inactive | inactive | inactive | inactive | inactive | inactive |  |
| N[C@@H](COC(=O)c1ccccc1O)C(=O)N[C@@H](CO)C(=O)N[C@H](CCCN(O)C=O)C(=O)NCCC(=O)N[C@@H]1CCCN(O)C1=O | inactive | inactive | inactive | inactive | inactive | inactive | Activity (Hippocampal neurone [7]): Active |
| NC(=O)c1ccc[nH]1 | inactive | inactive | inactive | inactive | inactive | inactive |  |
| CO[C@H]1CC[C@H](O[C@@H]2C[C@@H]([C@@H](C)/C=C(\C)C(=O)[C@H](C)C[C@H](C)C(=O)O)O[C@@]3(CC[C@@](C)([C@H]4CC[C@@H](C)[C@@]5(O[C@@H]([C@H]6O[C@@](O)(CO)[C@H](C)C[C@@H]6C)C[C@@H]5C)O4)O3)[C@@H]2C)O[C@@H]1C |  |  |  |  |  |  | IC50 (A549 [8]; Homo sapiens, A549, 48 h): 1200 nM; MIC (Staphylococcus aureus [9]; Staphylococcus aureus, ATCC 6538, read-out: MIC): 0.1 to 3 µM (≈ 0.0851 to 2.55 µg/mL); MIC (Micrococcus luteus [10]; Micrococcus luteus, NRRL B-287, read-out: MIC): 0.1 to 3 µM (≈ 0.0851 to 2.55 µg/mL); MIC (Salmonella enterica [11]; Salmonella enterica, ATCC 10708, read-out: MIC): 0.1 to 3 µM (≈ 0.0851 to 2.55 µg/mL); MIC (Saccharomyces cerevisiae [12]): 0.1 to 3 µM; EC50 (HEK293): 38 nM |
| CO[C@H]1CC[C@H](O[C@@H]2C[C@@H]([C@@H](C)/C=C(\C)C(=O)[C@H](C)C[C@H](C)C(=O)[O-])O[C@@]3(CC[C@@](C)([C@H]4CC[C@@H](C)[C@@]5(O[C@@H]([C@H]6O[C@@](O)(CO)[C@H](C)C[C@@H]6C)C[C@@H]5C)O4)O3)[C@@H]2C)O[C@@H]1C.[Na+] |  |  |  |  |  |  | IC50 (A549 [8]; a549): 1900 nM; MIC (Staphylococcus aureus [9]): 0.1 to 3 µM; MIC (Micrococcus luteus [10]): 0.1 to 3 µM; MIC (Salmonella enterica [11]): 0.1 to 3 µM; MIC (Saccharomyces cerevisiae [12]; Saccharomyces cerevisiae, ATCC 204508, read-out: MIC): 0.1 to 3 µM; EC50 (HEK293): 109 nM |
| NC(=O)Cc1ccccc1 | inactive | inactive | inactive | inactive | inactive | inactive |  |
| CNc1ccc(C(N)=O)cc1 | inactive | inactive | inactive | inactive | inactive | inactive |  |
| OC[C@@H]1COC(c2ccccc2O)=N1 | inactive | inactive | inactive | inactive | inactive | inactive | Activity (Hippocampal neurone [13]): inactive |
| O=C(NC(CO)CO)c1ccccc1O | inactive | inactive | inactive | inactive | inactive | inactive |  |
| O=CN(O)CCC[C@@H](NC(=O)[C@H](CO)NC(=O)[C@H](CO)NC(=O)c1ccccc1O)C(=O)NCCC(=O)N[C@@H]1CCCN(O)C1=O | inactive | inactive | inactive | inactive | inactive | inactive | Activity (Hippocampal neurone [13]): inactive |
| CC1=CC(=O)C[C@]2(C)CC[C@@H](C(C)(C)O)C[C@@H]12 | inactive | inactive | inactive | inactive | inactive |  |  |
| CC(C)C[C@@H]1NC(=O)[C@H]2C[C@@H](O)CN2C1=O | inactive | inactive | inactive | inactive | inactive | inactive |  |
| NC(=O)c1ccccc1O | inactive | inactive | inactive | inactive | inactive | inactive |  |
| C[C@@H](CO)NC(=O)c1ccccc1O | inactive | inactive | inactive | inactive | inactive | inactive |  |
| O=CN(O)CCC[C@@H](NC(=O)[C@H](CO)NC(=O)[C@@H]1COC(c2ccccc2O)=N1)C(=O)NCCC(=O)N[C@@H]1CCCN(O)C1=O | inactive | inactive | inactive | inactive | inactive | inactive | Activity (Hippocampal neurone [13]): inactive |
| C[C@H](CO)NC(=O)c1ccccc1O | inactive | inactive | inactive | inactive | inactive | inactive |  |

Reference: ChEMBL document CHEMBL4004793, “Spoxazomicin D and Oxachelin C, Potent Neuroprotective Carboxamides from the Appalachian Coal Fire-Associated Isolate Streptomyces sp. RM-14-6” (J Nat Prod, 2017)
